Activity calls are given as the source filed them. The rule behind the calls is not given here.
What was measured:
[1] = molecular target: T1, DNA topoisomerase 2-alpha (Homo sapiens, UniProt P11388); assay: Inhibition of recombinant human DNA topoisomerase-2alpha assessed as decrease in relaxation of supercoiled pBR322 DNA at […] after 30 mins by ethidium bromide staining based agarose gel electrophoresis relative to control
Summary of the method: (§1)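 Topo II relaxation of supercoiled pBR322 (198 ng) with 1 U enzyme, 50 mM Tris-HCl pH 8, 120 mM KCl, 10 mM MgCl2, 0.5 mM ATP, 0.5 mM DTT, drug in <10% DMSO; 37 °C for 30 min; products run on 1% agarose in TAE, ethidium-stained, scanned; supercoiled DNA area quantified.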

[2] = molecular target: T1, DNA topoisomerase 2-alpha; assay: Inhibition of recombinant human DNA topoisomerase-2alpha assessed as decrease in relaxation of supercoiled pBR322 DNA after 30 mins by ethidium bromide staining based agarose gel electrophoresis
[3] = molecular target: T1, DNA topoisomerase 2-alpha; assay: Inhibition of recombinant human DNA topoisomerase-2alpha assessed as decrease in relaxation of supercoiled pBR322 DNA at 200 uM after 30 mins by ethidium bromide staining based agarose gel electrophoresis relative to control; summary of the method: as §1
[4] = molecular target: DNA topoisomerase 1 (Homo sapiens) (UniProt P11387); assay: Inhibition of human placenta DNA topoisomerase-1 assessed as decrease in relaxation of supercoiled pUC19 DNA at 200 uM after 30 mins by ethidium bromide staining based agarose gel electrophoresis
DNA topoisomerase 1 (Homo sapiens), sequence (P11387 whole entry): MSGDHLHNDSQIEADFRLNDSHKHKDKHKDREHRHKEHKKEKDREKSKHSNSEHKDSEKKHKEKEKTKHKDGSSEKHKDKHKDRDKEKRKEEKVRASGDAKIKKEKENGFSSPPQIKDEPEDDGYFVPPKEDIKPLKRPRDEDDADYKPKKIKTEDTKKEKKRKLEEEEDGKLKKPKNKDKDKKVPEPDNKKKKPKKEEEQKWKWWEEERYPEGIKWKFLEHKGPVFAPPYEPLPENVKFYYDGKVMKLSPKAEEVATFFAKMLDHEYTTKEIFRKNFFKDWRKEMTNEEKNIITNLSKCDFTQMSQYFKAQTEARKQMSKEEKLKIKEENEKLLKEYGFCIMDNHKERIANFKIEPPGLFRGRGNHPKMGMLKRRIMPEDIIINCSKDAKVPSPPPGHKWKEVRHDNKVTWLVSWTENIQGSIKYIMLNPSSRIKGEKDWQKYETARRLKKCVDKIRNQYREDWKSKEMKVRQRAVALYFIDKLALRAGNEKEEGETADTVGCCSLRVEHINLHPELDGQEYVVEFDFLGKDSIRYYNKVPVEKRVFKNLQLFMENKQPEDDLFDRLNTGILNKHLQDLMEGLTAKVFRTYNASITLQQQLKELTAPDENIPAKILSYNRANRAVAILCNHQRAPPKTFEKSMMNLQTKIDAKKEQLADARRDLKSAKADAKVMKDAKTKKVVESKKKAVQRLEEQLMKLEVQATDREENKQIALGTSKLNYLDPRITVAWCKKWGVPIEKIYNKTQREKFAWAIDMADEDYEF

[5] = molecular target: T1, DNA topoisomerase 2-alpha; assay: Inhibition of recombinant human DNA topoisomerase-2alpha assessed as decrease in relaxation of supercoiled pBR322 DNA at 100 uM after 30 mins by ethidium bromide staining based agarose gel electrophoresis; summary of the method: as §1
[6] = molecular target: T1, DNA topoisomerase 2-alpha; assay: Poison activity at recombinant human DNA topoisomerase-2alpha assessed as linear DNA formation using supercoiled pBR322 DNA as substrate at 200 uM after 30 mins by ethidium bromide staining based agarose gel electrophoresis
Summary of the method: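 Cleavage reactions: 200 ng pBR322, 6 U topo II, 30 mM Tris-HCl pH 7.6, 60 mM NaCl, 8 mM MgCl2, 3 mM ATP, 15 mM mercaptoethanol, drug in 10% DMSO; 37 °C, 30 min; SDS/proteinase K 60 min, 37 °C; 1% agarose in TBE with 0.1% SDS and ethidium bromide; linear DNA scored.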

T1 sequence (P11388 whole entry): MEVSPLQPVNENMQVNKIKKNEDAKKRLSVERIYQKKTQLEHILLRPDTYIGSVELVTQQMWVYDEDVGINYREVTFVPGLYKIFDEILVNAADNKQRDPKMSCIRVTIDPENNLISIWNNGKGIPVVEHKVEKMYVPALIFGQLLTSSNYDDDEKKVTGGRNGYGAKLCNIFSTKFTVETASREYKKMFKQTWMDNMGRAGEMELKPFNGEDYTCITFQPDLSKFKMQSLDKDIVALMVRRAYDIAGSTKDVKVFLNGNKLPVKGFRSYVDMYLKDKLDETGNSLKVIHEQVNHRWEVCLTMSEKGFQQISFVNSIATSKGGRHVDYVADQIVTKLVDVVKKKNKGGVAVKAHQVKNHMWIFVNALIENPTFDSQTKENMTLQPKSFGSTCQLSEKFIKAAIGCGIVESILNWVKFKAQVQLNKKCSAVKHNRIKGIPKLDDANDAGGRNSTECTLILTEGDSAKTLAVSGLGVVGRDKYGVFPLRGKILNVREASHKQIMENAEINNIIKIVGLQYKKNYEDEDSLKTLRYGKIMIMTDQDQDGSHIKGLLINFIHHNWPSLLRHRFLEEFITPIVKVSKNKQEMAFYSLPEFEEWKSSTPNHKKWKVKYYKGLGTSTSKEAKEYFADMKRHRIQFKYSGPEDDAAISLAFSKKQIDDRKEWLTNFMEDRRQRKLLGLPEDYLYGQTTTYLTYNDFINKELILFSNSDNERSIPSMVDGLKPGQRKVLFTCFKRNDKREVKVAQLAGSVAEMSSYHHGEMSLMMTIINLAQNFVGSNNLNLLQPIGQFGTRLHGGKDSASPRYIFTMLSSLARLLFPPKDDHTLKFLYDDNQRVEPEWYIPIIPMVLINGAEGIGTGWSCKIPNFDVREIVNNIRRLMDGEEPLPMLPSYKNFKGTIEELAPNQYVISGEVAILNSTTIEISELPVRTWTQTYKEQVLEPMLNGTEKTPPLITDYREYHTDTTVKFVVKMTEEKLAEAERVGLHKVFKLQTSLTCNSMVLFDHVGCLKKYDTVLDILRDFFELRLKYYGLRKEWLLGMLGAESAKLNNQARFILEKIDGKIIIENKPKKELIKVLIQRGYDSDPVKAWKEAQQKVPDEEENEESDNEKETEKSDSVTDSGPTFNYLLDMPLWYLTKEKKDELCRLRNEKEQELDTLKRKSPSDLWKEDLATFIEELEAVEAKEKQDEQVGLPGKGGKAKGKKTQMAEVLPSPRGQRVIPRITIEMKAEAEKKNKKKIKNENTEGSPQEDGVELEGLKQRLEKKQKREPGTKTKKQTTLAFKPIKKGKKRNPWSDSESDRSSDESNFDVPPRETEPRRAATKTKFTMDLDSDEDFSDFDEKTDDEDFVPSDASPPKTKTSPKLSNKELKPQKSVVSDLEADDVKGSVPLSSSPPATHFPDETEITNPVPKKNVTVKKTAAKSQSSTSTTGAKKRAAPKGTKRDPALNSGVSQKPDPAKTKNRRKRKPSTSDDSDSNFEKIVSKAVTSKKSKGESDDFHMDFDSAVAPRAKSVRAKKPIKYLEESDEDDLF

SMILES | inhibition [1] | IC50 [2] [µM] | also measured
COc1ccc(C[C@H]2C[C@@H](n3cc(C)c(=O)[nH]c3=O)O[C@@H]2CO)cc1OC | inactive |  | 
COc1ccc(C[C@H]2C[C@@H](n3cc(C)c(=O)[nH]c3=O)O[C@@H]2CO[Si](C)(C)C(C)(C)C)cc1OC |  | 89.2 | 
Cc1cn([C@H]2C[C@H](CC3=CC(=O)C(=O)C=C3)[C@@H](CO[Si](C)(C)C(C)(C)C)O2)c(=O)[nH]c1=O |  | 2.43 | 
COc1ccc(C[C@H]2C[C@H](n3cc(C)c(=O)[nH]c3=O)O[C@@H]2CO)cc1OC | 23.7% | > 200 | inhibition [3]: inactive
Cc1cn([C@H]2C[C@H](Cc3ccc(O)c(O)c3)[C@@H](CO)O2)c(=O)[nH]c1=O |  | 176 | inhibition [4]: inactive; inhibition [5]: inactive; inhibition [2]: Dose-dependent effect; Activity [6]: inactive
COc1ccc(C2([C@H]3CC(=O)O[C@@H]3CO)SCCCS2)cc1OC | 19.8% | > 200 | 
COc1ccc(C[C@H]2CC(=O)O[C@@H]2CO[Si](C)(C)C(C)(C)C)cc1OC |  | 137 | 
